Test results: ChEMBL document CHEMBL1150046, “Three new cyclic peroxides from the marine sponge Plakortis aff simplex” (2003)

Tests used:
Assay type in all cases: functional
DU-145 = assay: Growth inhibition of human DU145 cells after 72 hrs by SRB assay; conditions: DU-145, 72 h
Outline: (§1)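 Cells kept in RPMI 1640 with 10% FBS, 2 mM L-glutamine, penicillin and streptomycin at 37 °C, 5% CO2. They were seeded at 5000 per well and allowed to attach in drug-free medium (24 h; also stated as 18 h). Compound dilutions in DMSO/EtOH were added for 72 h. Cells were fixed with cold TCA, stained with SRB, solubilised in Tris and read at 490 nm.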

[1] = Growth inhibition of human IGROV cells after 72 hrs by SRB assay; outline: as §1
LNCaP = assay: Growth inhibition of human LNCAP cells after 72 hrs by SRB assay; outline: as §1
K562 = assay: Growth inhibition of human K562 cells after 72 hrs by SRB assay; conditions: K562, 72 h; outline: as §1
SK-BR-3 = assay: Growth inhibition of human SKBR3 cells after 72 hrs by SRB assay; conditions: SK-BR-3, 72 h; outline: as §1
A549 = assay: Growth inhibition of human A549 after 72 hrs by SRB assay; conditions: A549, 72 h; outline: as §1
HT-29 = assay: Growth inhibition of human HT-29 cells after 72 hrs by SRB assay; conditions: HT-29, 72 h; outline: as §1
SK-OV-3 = assay: Growth inhibition of human SKOV3 cells after 72 hrs by SRB assay; conditions: SK-OV-3, 72 h; outline: as §1
SK-MEL-28 = assay: Growth inhibition of human SK-MEL-28 cells after 72 hrs by SRB assay; conditions: SK-MEL-28, 72 h; outline: as §1
LoVo [2] = assay: Growth inhibition of human LoVo after 72 hrs by SRB assay; outline: as §1
[3] = Growth inhibition of human IGROV-ET cells after 72 hrs by SRB assay; outline: as §1
PANC-1 = assay: Growth inhibition of human PANC1 cells after 72 hrs by SRB assay; conditions: PANC-1, 72 h; outline: as §1
LoVo [4] = assay: Growth inhibition of human Doxorubicin-resistant LoVo cells after 72 hrs by SRB assay; outline: as §1
[5] = read-out: LC50 (the source's name)

C[C@]1(CCCCCCCCCCc2ccccc2)C[C@](C)(CC(=O)O)OO1 [ANDAVADOIC ACID]
GI50 (DU-145): 627 nM
TGI (DU-145): 991 nM
CC50 (DU-145; [5]): 1560 nM
GI50 [1]: 102 nM
TGI [1]: 261 nM
CC50 [1, 5]: 1830 nM
GI50 (LNCaP): 478 nM
TGI (LNCaP): 863 nM
CC50 (LNCaP; [5]): 1560 nM
GI50 (K562): 497 nM
TGI (K562): 1010 nM
CC50 (K562; [5]): 2070 nM
GI50 (SK-BR-3): 914 nM
TGI (SK-BR-3): 1690 nM
CC50 (SK-BR-3; [5]): 2660 nM
GI50 (A549): 714 nM
TGI (A549): 1290 nM
CC50 (A549; [5]): 2330 nM
GI50 (HT-29): 643 nM
TGI (HT-29): 1130 nM
CC50 (HT-29; [5]): 1980 nM
GI50 (SK-OV-3): 698 nM
TGI (SK-OV-3): 1120 nM
CC50 (SK-OV-3; [5]): 1810 nM
GI50 (SK-MEL-28): 698 nM
TGI (SK-MEL-28): 1140 nM
CC50 (SK-MEL-28; [5]): 1860 nM
GI50 (LoVo [2]): 635 nM
TGI (LoVo [2]): 1210 nM
CC50 (LoVo [2]; [5]): 2310 nM
GI50 [3]: 133 nM
TGI [3]: 390 nM
CC50 [3, 5]: 1340 nM
GI50 (PANC-1): 526 nM
TGI (PANC-1): 961 nM
CC50 (PANC-1; [5]): 1750 nM
GI50 (LoVo [4]): 539 nM
TGI (LoVo [4]): 951 nM
CC50 (LoVo [4]; [5]): 1680 nM
